Assay outcomes as filed in PubChem.
ABHD5-PLIN5 inh: blocks binding of human ABHD5 to perilipin-5; Q00G26+Q8WTS1; Split G. princeps luciferase complementation, luminescence, 4 h; inhibition, % at 4 µM; hit rate 0.78% among 360,000;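 active means inhibition above the mean inhibition across every tested compound plus 3 SD, cut at about 22% in these data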
CHOP UPR activ: activators of apoptotic arm of unfolded protein response (CHOP); CHO-CHOP luciferase reporter, UPR activation, luminescence; percent of tunicamycin response over DMSO baseline; activation, % at 10 µM; hit rate 0.34% among 330,000;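 active means at 10 µM dose, activation of 40% or more, normalized to positive control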
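Material: CHO-CHOP cells, stable luciferase reporter of PERK-eIF2a-CHOP signalling; quantity: 500 reporter cells seeded per well; buffer or medium: F12 medium containing 10% fetal bovine serum; compound: one dose, 10 µM in 0.5% DMSO; incubation: 6 h compound treatment, 37 °C; measured by: Steady-Glo luciferase luminescence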
Granule exo inh: blocks lytic granule exocytosis. TALL-104 LAMP-1 surface exposure, flow cytometry; cells stimulated with thapsigargin and PMA. inhibition, % at 10 µM. hit rate 0.66% among 360,000. AID 651702;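 active means inhibition above about 55%, limit read from the data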
Mdm2 MdmX PPI: human Mdm2/MdmX binding inhibition; O15151+Q00987; SaOS-2 split-luciferase Mdm2/MdmX complementation, luminescence; inhibition, % at 8 µM; hit rate 3% among 330,000;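 active means inhibition of at least 50% at 8 µM in the primary screen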
Target sequence (O15151 whole entry, looked up): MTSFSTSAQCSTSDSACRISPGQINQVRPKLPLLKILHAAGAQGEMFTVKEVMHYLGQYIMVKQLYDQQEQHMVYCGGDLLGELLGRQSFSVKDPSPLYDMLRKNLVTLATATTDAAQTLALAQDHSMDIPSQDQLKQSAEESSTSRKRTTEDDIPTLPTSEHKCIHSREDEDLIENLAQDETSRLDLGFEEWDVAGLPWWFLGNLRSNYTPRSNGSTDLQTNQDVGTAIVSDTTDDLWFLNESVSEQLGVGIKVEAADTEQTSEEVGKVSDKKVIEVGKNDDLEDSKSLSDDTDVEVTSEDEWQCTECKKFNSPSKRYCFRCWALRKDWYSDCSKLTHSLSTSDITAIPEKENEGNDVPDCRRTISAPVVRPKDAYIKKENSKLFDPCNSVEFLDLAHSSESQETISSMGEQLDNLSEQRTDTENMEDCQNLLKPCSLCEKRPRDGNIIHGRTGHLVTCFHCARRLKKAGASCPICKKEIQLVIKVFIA
Target sequence (Q00987 whole entry, looked up): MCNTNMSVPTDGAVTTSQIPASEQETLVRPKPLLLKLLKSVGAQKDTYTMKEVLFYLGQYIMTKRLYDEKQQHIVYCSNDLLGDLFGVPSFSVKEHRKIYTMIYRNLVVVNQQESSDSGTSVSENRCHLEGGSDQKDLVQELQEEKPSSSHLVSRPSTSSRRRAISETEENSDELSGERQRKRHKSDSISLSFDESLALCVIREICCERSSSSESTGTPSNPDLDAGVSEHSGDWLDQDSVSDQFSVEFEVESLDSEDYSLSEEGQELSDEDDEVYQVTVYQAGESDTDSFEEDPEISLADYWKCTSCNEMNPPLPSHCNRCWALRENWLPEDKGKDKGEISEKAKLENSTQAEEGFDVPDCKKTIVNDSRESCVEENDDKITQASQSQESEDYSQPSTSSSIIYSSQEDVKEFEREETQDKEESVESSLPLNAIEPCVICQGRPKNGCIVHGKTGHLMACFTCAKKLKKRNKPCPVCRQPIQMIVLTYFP
XBP1 UPR activ: adaptive UPR (XBP1) activation; activation, % at 20 µM; hit rate 0.33% among 330,000; CHO-XBP1 luciferase reporter, IRE1-XBP1 UPR activation, luminescence; percent of tunicamycin response, DMSO as zero; AID 463104;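 active means versus positive control, 20 µM dose yields 30% or more activation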
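Material: CHO-XBP1 cells stably carrying IRE1-XBP1-driven luciferase reporter | Medium: F12 with 10% serum | Compound dosing: 20 µM single concentration, DMSO 1% | Incubation: Overnight seeding at 37 °C, 6 h compound treatment at 37 °C | Detection: Steady-Glo luminescence read | Read-out basis: % activation of reporter signal versus tunicamycin and DMSO controls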
XBP1 UPR conf: confirmation of adaptive unfolded protein response (XBP1) activators | hit rate 63% among 1,000 | activation, % at 20 µM | shares compounds with XBP1 UPR activ | CHO-XBP1 IRE1-XBP1 luciferase reporter, luminescence;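 active means reporter signal at least 30% of the positive control's activation in two or more of four replicate wells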
Of the large screens only hits and unclear results are named; the others gave an inactive call (follow-up assays come after a bar, where shown). Shown are actives, neighbours in structure and some others; about 4% of the full set was active somewhere.

CCn1c(SCC(=O)NC2CCCCC2)nc2c(c1=O)SCC2	none
COc1ccc2[nH]c3c(c2c1)CCN1C(=O)C(CC(=O)NC/C=C(\C)CCC=C(C)C)C[C@H](C(=O)N2CCOCC2)[C@@]31CCC1CCCC1 (some centres undefined)	XBP1 UPR activ 47 | XBP1 UPR conf 58
Cc1ccc2[nH]c3c(=O)n(CC(=O)N4CC(C)CC(C)C4)ncc3c2c1 (centres undefined)	XBP1 UPR activ 32 | XBP1 UPR conf inactive
c1ccc(-c2ccc(C3=Nn4c(nnc4-c4cc(-c5ccccc5)n[nH]4)SC3)cc2)cc1	XBP1 UPR activ 64 | XBP1 UPR conf inactive
COc1ccc(OC)c(-c2nn(-c3ccccc3)cc2C(=O)NCC2CCCO2)c1 (centres undefined)	none
Cc1cc(C)cc(NC(=O)Cn2c(=O)oc3cc(S(=O)(=O)N4CCC(C)CC4)ccc32)c1	XBP1 UPR activ 32 | XBP1 UPR conf inactive
Cc1cc(C)c(C(=O)CN2C(=O)NC3(CCCCC3)C2=O)cc1C	none
S=c1[nH]nc(C2CCCCC2)n1/N=C/c1ccncc1	none
CCOC(=O)C1(C)CCN1C(=O)c1ccc(OC)cc1OC (centres undefined)	none (no result: CHOP UPR activ, Mdm2 MdmX PPI, XBP1 UPR activ)
O=[N+]([O-])c1ccc(/C=N/n2c(C3CCCCC3)n[nH]c2=S)cc1	XBP1 UPR activ 34 | XBP1 UPR conf inactive
N=c1c(C(=O)NCc2ccco2)cc2c(=O)n3ccccc3nc2n1Cc1ccccc1	none
Cc1nc(NC(=O)c2cc3c(C)nn(-c4ccccc4)c3s2)sc1C(=O)Nc1ccccc1	XBP1 UPR activ 49 | XBP1 UPR conf 54
Cc1cccc(NC(=O)c2cc3c(=O)n4ccccc4nc3n(CC(C)C)c2=N)c1	XBP1 UPR activ 99 | XBP1 UPR conf inactive
CCCNC(=O)/C(C#N)=C1\N=C(NC(=O)c2cccs2)c2ccccc21	XBP1 UPR activ 45 | XBP1 UPR conf 66
Cc1cccc(-c2nc3c(c(SCC(=O)N4CCOCC4)n2)Cc2c(CO)cnc(C)c2O3)c1	none
O=C(Nc1ccc(C(=O)N2CCCCC2)cc1)C1CCC1	none (no result: CHOP UPR activ, Mdm2 MdmX PPI, XBP1 UPR activ)
CCN(CC)c1ccc(N2C(=O)CSC2=S)cc1	none
Cc1onc(-c2ccccc2)c1C(=O)NCc1ccccn1	none
O=C1Nc2ccccc2/C1=C/c1ccc([N+](=O)[O-])cc1	XBP1 UPR activ 75 | XBP1 UPR conf 76
O=C(NCCN1CCC(n2c(=O)[nH]c3ccccc32)CC1)c1c(F)cccc1F	none (no result: CHOP UPR activ, Mdm2 MdmX PPI, XBP1 UPR activ)
COc1ccc2[nH]c3nc(SCc4nnc(-c5ccc(C)cc5)o4)nnc3c2c1	XBP1 UPR activ 71 | XBP1 UPR conf 190
CC(=O)c1c(C)oc2ccc(OCc3ccccc3)cc12	none
COc1ccc(-c2csc(C3=C(O)CN(Cc4ccc(Cl)cc4)C3=N)n2)cc1OC	XBP1 UPR activ 43 | XBP1 UPR conf 134
COCCNC(=O)C1CC(c2cccc(F)c2)=NO1 (centres undefined)	XBP1 UPR activ 31 | XBP1 UPR conf inactive
COc1ccccc1NC(CC(=O)c1ccccc1)C(=O)OCC(=O)c1ccc(C)c(C)c1 (centres undefined)	XBP1 UPR activ 36 | XBP1 UPR conf inactive
C#CCn1c(=NC(=O)c2ccc(Cl)s2)sc2cccc(OC)c21	XBP1 UPR activ 136 | XBP1 UPR conf 112
COc1ccc(Br)cc1-c1nc2c(c(=O)[nH]c(=O)n2Cc2ccccc2)n1C	XBP1 UPR activ 50 | XBP1 UPR conf 65
COc1ccc(C(=O)Nc2nnc(C)s2)cc1S(=O)(=O)N1CCOCC1	none
COC(c1ccccc1)(c1ccccc1)C(Oc1nccc(C)n1)C(=O)O (centres undefined)	XBP1 UPR activ 137 | XBP1 UPR conf inactive
COC(=O)c1sc(NC(=O)c2cnccn2)c(C(=O)OC)c1C	XBP1 UPR activ 41 (no result: ABHD5-PLIN5 inh, Granule exo inh) | XBP1 UPR conf inactive
O=C(COC(=O)c1ccc2[nH]c3c(c2c1)CCCC3)Nc1ccccc1Cl	XBP1 UPR activ 52 | XBP1 UPR conf 66
CC(C)CN1C(=O)c2ccc(NC(=O)C3CC3)cc2C1=O	none
Cc1ccc2ccc(C(Nc3ccccc3)c3ccccc3)c(O)c2n1 (centres undefined)	none (no result: CHOP UPR activ, Mdm2 MdmX PPI, XBP1 UPR activ)
C#CCOCCOCCOCCNc1nc(N2CCN(C(=O)CCCCCCCCCCNC(=O)[C@H](CCCCN)n3cc(C[C@@H](C)CC)nn3)CC2)nc(N2CCN(C(=O)CCCCCCCCCCNC(=O)[C@H](CCCN=C(N)N)n3cc(C[C@@H](C)CC)nn3)CC2)n1	ABHD5-PLIN5 inh 63, XBP1 UPR activ 31 | XBP1 UPR conf 29
Cc1ccc(Nc2nc3ccccc3nc2-n2nc(C)cc2C)cc1	none
CC(C)=C1CCC(C)CC1=NNC(N)=S (centres undefined)	none (no result: CHOP UPR activ, Mdm2 MdmX PPI, XBP1 UPR activ)
COc1ccccc1Nc1cc(C(=O)NCCCN2CCOCC2)c2ccccc2n1	none
O=C(Nc1ccc(-c2nc3c(ccc4ccccc43)o2)cc1)c1ccco1	XBP1 UPR activ 33 | XBP1 UPR conf inactive
CC(C)(C)C1CCc2sc(-c3nnc(CCl)o3)cc2C1 (centres undefined)	XBP1 UPR activ 44 | XBP1 UPR conf inactive
COc1ccc(Cl)cc1N=Cc1c(O)c2ccccc2oc1=O	XBP1 UPR activ 42 | XBP1 UPR conf inactive
CC1CC(C)CN(Cc2nc(N)nc(Nc3ccccc3)n2)C1 (centres undefined)	none
O=C(COc1ccc2ccc(=O)oc2c1)Nc1c(Cl)cccc1C(F)(F)F	XBP1 UPR activ 31 | XBP1 UPR conf inactive
COC(=O)C1=C(C)N(Cc2ccccc2)C(=NCc2cc(OC)c(OC)c(OC)c2)N[C@H]1c1ccccc1	none (no result: ABHD5-PLIN5 inh, Granule exo inh)
COC(=O)c1ccc2c(=O)n(CC3CCCO3)c(SCC(=O)Nc3ccccc3Cl)nc2c1 (centres undefined)	XBP1 UPR activ 35 | XBP1 UPR conf inactive
COc1ccccc1NC(=O)c1cc2c(CO)cnc(C)c2oc1=Nc1ccccc1	Granule exo inh 81, XBP1 UPR activ 501 | XBP1 UPR conf 168
CC/C(=N/Nc1ccccc1)c1cnnc(-c2ccccc2)n1	XBP1 UPR activ 69 | XBP1 UPR conf inactive
Cc1cc(C(=O)NC(Cc2ccccc2)C(=O)O)c(C)o1 (centres undefined)	none
Cc1cccn2c(=O)c3cc(C(=O)NC4CCCCCC4)sc3nc12	XBP1 UPR activ 355 | XBP1 UPR conf 97
